Data taken from ChEMBL document CHEMBL2034871, “First-in-class, dual-action, 3,5-disubstituted indole derivatives having human nitric oxide synthase (nNOS) and norepinephrine reuptake inhibitory (NERI) activity for the treatment of neuropathic pain” (J Med Chem, 2012).

Assays:
Homo sapiens = species: Homo sapiens; experiment: Selectivity ratio of IC50 for human eNOS to IC50 for human nNOS
Outline: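 Recombinant human nNOS and eNOS made in baculovirus-infected Sf9 cells. Buffer: 40 mM HEPES pH 7.4 with 2.4 mM CaCl2, 1 mM MgCl2, 1 mg/mL BSA, 1 mM EDTA, 1 mM DTT, 1 μM FMN/FAD, 10 μM BH4, 1 mM NADPH and 1.2 μM CaM. Compound preincubated 15 min at RT. Started with 24 μM L-arginine plus [3H]arginine. [3H]citrulline separated on DOWEX and counted; background from L-NMMA control; duplicates.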

[1] = molecular target: Nitric oxide synthase, inducible (Homo sapiens, UniProt P35228); experiment: Inhibition of human iNOS expressed in baculovirus-infected insect sf9 cells assessed as conversion of [3H]-L-arginine to [3H]-L-citrulline preincubated for 15 mins with compound measured after 45 mins by scintillation counting
Cytochrome P450 3A4 = Cytochrome P450 3A4 (Homo sapiens, UniProt P08684); experiment: Inhibition of CYP3A4; assay type: ADME
[2] = molecular target: Sodium-dependent noradrenaline transporter (Homo sapiens, UniProt P23975); experiment: Displacement of [3H]nisoxetine from human NET expressed in CHO cells after 120 mins by scintillation counting; assay type: cell-based
Outline: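 Membranes from hNET-transfected CHO cells (20 μg protein) incubated 120 min at 4 °C with 1 nM [3H]nisoxetine in 50 mM Tris-HCl pH 7.4, 120 mM NaCl, 5 mM KCl. Nonspecific binding defined with 1 μM desipramine. Filtered on PEI-soaked GF/B and counted.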

Nitric oxide synthase 3 = molecular target: T1, Nitric oxide synthase 3 (Homo sapiens, UniProt P29474); experiment: Inhibition of human eNOS expressed in baculovirus-infected insect sf9 cells assessed as conversion of [3H]-L-arginine to [3H]-L-citrulline preincubated for 15 mins with compound measured after 45 mins by scintillation counting
T1 sequence (P29474 whole entry): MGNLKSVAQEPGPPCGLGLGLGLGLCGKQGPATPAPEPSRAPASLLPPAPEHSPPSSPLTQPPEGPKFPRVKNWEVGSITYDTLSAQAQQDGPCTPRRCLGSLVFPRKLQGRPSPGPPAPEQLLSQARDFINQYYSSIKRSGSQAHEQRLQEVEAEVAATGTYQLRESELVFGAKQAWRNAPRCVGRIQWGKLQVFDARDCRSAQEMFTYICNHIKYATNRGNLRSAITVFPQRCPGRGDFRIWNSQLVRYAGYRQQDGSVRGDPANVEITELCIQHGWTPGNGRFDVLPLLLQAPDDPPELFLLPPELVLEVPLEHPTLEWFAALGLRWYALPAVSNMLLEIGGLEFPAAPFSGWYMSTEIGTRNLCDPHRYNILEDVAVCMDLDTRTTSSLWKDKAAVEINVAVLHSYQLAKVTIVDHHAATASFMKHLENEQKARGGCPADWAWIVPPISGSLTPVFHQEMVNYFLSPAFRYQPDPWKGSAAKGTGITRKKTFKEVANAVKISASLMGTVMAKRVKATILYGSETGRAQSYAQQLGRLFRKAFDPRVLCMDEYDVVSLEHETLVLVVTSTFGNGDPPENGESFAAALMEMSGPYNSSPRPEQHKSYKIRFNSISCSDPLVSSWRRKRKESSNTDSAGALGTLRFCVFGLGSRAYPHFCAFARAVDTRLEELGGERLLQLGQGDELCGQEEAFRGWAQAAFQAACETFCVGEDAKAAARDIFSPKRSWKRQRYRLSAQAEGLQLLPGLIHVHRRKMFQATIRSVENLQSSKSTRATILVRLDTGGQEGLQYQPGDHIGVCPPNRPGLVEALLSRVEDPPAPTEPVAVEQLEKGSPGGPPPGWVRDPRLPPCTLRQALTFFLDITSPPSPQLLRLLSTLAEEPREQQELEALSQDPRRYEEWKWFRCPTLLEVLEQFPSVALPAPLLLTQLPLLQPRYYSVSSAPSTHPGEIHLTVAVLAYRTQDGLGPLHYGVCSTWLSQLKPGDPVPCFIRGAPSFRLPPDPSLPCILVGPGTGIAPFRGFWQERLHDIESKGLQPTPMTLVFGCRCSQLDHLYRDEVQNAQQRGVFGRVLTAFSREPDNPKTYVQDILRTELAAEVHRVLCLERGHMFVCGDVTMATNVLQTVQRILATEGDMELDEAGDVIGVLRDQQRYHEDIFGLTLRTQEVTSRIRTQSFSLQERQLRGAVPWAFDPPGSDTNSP

Nitric oxide synthase 1 = Nitric oxide synthase 1 (Homo sapiens, UniProt P29475); experiment: Inhibition of human nNOS expressed in baculovirus-infected insect sf9 cells assessed as conversion of [3H]-L-arginine to [3H]-L-citrulline preincubated for 15 mins with compound measured after 45 mins by scintillation counting
Cytochrome P450 1A2 = molecular target: T2, Cytochrome P450 1A2 (Homo sapiens, UniProt P05177); experiment: Inhibition of CYP1A2; assay type: ADME; details: read-out: IC50
T2 sequence (P05177 whole entry): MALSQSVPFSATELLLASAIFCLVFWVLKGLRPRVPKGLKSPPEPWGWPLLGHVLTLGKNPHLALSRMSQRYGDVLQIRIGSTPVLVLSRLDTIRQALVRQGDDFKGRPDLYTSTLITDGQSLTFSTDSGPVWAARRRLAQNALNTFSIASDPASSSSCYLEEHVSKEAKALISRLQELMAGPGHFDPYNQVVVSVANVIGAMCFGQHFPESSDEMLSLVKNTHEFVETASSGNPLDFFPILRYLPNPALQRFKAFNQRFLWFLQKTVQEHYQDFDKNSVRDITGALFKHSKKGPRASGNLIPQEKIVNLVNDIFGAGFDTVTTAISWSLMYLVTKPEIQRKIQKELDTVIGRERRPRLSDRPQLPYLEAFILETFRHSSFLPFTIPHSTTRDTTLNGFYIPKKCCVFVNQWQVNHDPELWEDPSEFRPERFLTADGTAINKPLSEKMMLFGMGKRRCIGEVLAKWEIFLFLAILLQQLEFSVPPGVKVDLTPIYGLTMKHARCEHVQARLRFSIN

Cytochrome P450 2C9 = Cytochrome P450 2C9 (Homo sapiens, UniProt P11712); experiment: Inhibition of CYP2C9; assay type: ADME; details: read-out: IC50
Cytochrome P450 2C19 = Cytochrome P450 2C19 (Homo sapiens, UniProt P33261); experiment: Inhibition of CYP2C19; assay type: ADME
Cytochrome P450 2D6 = Cytochrome P450 2D6 (Homo sapiens, UniProt P10635); experiment: Inhibition of CYP2D6; assay type: ADME
Chain of Cytochrome P450 2D6 (P10635 whole entry): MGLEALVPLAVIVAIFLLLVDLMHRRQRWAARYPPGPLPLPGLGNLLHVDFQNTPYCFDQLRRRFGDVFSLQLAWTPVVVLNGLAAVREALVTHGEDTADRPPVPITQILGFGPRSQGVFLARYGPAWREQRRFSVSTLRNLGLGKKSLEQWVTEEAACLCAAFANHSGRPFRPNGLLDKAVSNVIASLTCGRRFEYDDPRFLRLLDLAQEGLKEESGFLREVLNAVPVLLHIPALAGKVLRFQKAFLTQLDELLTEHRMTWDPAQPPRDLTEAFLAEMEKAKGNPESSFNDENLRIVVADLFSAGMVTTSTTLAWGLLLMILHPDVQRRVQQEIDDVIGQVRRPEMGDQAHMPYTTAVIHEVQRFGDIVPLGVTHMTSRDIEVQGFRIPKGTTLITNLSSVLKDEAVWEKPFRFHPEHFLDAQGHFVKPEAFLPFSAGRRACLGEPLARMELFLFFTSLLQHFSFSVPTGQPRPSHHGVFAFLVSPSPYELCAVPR

Chain of Nitric oxide synthase, inducible (P35228 whole entry): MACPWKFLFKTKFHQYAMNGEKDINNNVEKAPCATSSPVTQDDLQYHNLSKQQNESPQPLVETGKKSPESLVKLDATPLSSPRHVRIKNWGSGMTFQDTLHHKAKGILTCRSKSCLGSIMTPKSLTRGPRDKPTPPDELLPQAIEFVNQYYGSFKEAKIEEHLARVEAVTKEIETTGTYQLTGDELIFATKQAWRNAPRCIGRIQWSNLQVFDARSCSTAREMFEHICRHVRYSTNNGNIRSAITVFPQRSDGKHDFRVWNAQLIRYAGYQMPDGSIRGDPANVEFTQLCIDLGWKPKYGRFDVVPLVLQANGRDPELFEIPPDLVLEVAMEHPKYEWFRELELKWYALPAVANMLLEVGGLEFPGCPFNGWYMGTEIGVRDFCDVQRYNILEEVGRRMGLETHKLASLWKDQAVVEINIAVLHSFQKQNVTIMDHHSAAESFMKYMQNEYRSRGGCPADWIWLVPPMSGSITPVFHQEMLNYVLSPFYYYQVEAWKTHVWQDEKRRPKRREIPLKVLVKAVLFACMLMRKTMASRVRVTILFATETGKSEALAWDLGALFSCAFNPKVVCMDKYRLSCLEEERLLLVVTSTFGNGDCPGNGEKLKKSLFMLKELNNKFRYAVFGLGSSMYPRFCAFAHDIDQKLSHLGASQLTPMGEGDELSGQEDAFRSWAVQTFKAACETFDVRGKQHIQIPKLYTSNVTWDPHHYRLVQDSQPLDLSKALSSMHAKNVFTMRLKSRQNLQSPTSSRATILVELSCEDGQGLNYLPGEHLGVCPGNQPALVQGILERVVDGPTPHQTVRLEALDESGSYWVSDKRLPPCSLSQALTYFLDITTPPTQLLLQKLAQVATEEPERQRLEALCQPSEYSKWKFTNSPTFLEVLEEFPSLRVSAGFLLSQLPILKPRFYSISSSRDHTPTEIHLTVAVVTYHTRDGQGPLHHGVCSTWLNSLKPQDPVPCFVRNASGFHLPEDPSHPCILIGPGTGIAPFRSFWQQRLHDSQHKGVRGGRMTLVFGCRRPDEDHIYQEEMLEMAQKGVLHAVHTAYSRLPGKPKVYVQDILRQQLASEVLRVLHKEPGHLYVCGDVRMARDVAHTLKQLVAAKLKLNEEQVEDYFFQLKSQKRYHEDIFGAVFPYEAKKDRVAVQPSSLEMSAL
Chain of Nitric oxide synthase 1 (P29475 whole entry): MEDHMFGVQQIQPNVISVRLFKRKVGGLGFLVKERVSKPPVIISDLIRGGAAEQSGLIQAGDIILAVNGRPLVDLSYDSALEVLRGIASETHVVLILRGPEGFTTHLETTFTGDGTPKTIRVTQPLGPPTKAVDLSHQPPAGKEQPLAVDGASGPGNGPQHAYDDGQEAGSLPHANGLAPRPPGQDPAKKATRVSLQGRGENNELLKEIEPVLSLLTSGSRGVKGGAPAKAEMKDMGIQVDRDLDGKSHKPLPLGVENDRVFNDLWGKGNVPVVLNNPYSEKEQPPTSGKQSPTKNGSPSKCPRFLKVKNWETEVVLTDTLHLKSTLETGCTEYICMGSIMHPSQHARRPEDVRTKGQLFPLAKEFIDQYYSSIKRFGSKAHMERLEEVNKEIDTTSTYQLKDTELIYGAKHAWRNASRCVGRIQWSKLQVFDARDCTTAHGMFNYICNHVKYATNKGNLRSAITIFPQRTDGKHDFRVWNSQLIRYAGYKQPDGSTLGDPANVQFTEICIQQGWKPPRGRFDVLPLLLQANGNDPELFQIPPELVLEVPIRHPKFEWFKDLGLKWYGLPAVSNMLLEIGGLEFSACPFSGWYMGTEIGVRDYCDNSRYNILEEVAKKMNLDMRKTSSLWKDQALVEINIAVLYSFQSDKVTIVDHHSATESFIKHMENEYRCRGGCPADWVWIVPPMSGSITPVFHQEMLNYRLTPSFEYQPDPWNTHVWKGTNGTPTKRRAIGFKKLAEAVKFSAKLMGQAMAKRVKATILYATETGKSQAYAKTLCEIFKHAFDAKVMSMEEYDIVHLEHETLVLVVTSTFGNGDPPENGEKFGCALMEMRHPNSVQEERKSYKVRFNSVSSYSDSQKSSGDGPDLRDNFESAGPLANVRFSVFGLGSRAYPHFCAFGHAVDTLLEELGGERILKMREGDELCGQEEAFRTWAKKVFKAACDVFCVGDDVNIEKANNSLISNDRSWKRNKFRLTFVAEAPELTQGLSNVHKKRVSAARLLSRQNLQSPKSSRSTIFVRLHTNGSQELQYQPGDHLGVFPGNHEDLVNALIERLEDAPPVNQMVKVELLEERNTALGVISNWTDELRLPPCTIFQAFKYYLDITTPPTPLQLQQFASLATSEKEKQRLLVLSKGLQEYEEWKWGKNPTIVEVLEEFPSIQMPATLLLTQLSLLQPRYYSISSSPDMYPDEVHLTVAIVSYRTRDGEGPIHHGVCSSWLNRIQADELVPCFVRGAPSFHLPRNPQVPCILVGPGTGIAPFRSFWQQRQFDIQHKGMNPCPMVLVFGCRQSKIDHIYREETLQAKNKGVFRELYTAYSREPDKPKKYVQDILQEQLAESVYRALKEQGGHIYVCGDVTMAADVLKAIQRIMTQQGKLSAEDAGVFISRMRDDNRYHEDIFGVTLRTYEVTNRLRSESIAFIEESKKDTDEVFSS
Chain of Sodium-dependent noradrenaline transporter (P23975 whole entry): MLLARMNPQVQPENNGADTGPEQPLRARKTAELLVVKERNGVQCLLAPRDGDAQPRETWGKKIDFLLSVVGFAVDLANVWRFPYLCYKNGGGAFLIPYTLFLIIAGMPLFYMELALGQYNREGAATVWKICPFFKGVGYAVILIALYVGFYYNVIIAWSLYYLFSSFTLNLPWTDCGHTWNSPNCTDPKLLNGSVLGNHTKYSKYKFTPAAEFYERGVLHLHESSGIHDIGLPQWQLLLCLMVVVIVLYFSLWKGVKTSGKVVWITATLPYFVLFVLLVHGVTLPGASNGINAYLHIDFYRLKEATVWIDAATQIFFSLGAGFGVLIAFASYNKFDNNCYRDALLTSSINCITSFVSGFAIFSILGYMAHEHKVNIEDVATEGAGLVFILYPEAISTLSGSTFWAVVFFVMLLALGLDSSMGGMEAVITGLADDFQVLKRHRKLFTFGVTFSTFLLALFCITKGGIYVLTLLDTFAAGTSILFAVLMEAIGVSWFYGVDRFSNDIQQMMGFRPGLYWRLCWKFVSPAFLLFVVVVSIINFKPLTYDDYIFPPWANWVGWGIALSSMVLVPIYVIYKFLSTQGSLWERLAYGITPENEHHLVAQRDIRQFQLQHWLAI
Chain of Cytochrome P450 2C9 (P11712 whole entry): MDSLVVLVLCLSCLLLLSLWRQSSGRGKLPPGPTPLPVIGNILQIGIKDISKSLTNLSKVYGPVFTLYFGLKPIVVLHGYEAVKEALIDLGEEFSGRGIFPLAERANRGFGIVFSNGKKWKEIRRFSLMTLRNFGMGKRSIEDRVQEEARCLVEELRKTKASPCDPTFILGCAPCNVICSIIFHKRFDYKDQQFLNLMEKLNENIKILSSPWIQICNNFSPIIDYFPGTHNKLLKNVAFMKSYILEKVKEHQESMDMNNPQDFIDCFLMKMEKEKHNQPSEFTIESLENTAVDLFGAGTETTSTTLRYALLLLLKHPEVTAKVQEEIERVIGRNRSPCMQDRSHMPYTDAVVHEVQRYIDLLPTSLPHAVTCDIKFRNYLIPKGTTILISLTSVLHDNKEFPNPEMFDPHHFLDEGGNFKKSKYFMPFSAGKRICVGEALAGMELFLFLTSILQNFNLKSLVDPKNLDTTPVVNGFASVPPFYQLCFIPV
Chain of Cytochrome P450 3A4 (P08684 whole entry): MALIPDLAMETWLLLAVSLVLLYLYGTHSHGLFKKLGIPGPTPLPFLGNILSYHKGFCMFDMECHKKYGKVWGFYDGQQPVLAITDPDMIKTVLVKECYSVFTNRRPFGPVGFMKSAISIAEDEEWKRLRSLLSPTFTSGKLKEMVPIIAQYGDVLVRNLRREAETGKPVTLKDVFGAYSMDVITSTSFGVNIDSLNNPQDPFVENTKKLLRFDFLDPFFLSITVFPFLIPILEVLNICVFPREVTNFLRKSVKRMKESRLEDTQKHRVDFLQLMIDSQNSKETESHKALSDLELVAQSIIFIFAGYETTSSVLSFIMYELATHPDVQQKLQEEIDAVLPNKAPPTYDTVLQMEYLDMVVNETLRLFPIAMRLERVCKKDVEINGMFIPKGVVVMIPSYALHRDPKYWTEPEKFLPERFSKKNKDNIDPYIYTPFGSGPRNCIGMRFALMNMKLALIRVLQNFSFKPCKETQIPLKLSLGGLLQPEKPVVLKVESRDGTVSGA

Row | Compound | Ratio IC50 (Homo sapiens) | IC50 [1] [µM] | IC50 [2] [µM] | also measured
1 | CN(C)C1CC=C(c2c[nH]c3ccc(/N=C(\N)c4cccs4)cc23)CC1 (racemic) | 17 | – | – | –
2 | CNC1CC=C(c2c[nH]c3ccc(/N=C(\N)c4cccs4)cc23)CC1 (racemic) | 19 | – | – | –
3 | CN[C@H]1CCC[C@@H](c2c[nH]c3ccc(NC(=N)c4cccs4)cc23)C1 (racemic) | – | 54.1 | 2.4 | IC50 (Nitric oxide synthase 3): 77.6 µM
4 | CN(C)C1CC=C(c2c[nH]c3ccc(/N=C(\N)c4cccs4)cc23)CC1 (single isomer, unassigned; (+)) | 114 | – | – | –
5 | CN(C)C1CC=C(c2c[nH]c3ccc(/N=C(\N)c4cccs4)cc23)CC1 (single isomer, unassigned; (-)) | 54 | – | – | –
6 | CN(C)C1CC=C(c2c[nH]c3ccc(NC(=N)c4cccs4)cc23)CC1 (single isomer, unassigned; (-)) | – | – | – | IC50 (Nitric oxide synthase 1): 0.86 µM
7 | CN[C@H]1CCC[C@H](c2c[nH]c3ccc(NC(=N)c4cccs4)cc23)C1 (racemic) | – | 14.5 | 0.88 | IC50 (Nitric oxide synthase 3): 7.76 µM
8 | CN(C)C1CC=C(c2c[nH]c3ccc(NC(=N)c4cccs4)cc23)CC1 (single isomer, unassigned; (+)) | – | – | – | IC50 (Nitric oxide synthase 1): 0.84 µM
9 | CNC1CCCC(c2c[nH]c3ccc(NC(=N)c4cccs4)cc23)C1 (single isomer, unassigned; (-)) | – | 70 | – | –

More lines, main results first:

Row | Ratio IC50 (Homo sapiens) | IC50 [1] [µM] | IC50 [2] [µM] | Compound | also measured
10 | – | 155 | – | CCN[C@H]1CC[C@H](c2c[nH]c3ccc(NC(=N)c4cccs4)cc32)CC1 | –
11 | – | […] | – | CN[C@H]1CC[C@@H](c2c[nH]c3ccc(NC(=N)c4cccs4)cc32)CC1 | IC50 (Cytochrome P450 3A4): 57.3 µM
12 | – | 19.2 | 1.7 | CCN[C@H]1CCC[C@@H](c2c[nH]c3ccc(NC(=N)c4cccs4)cc23)C1 (racemic) | –
13 | 63 | 149 | 2.2 | CN(C)[C@H]1CC[C@H](c2c[nH]c3ccc(NC(=N)c4cccs4)cc32)CC1 | IC50 (Nitric oxide synthase 1): 4.52 µM; IC50 (Nitric oxide synthase 3): 284 µM
14 | – | 54.2 | 0.76 | CCN[C@H]1CCC[C@H](c2c[nH]c3ccc(NC(=N)c4cccs4)cc23)C1 (racemic) | –
15 | – | 24 | – | CN(C)C1CC=C(c2c[nH]c3ccc(NC(=N)c4cccs4)cc23)CC1 (racemic) | –
16 | – | 493 | – | CCN[C@H]1CC[C@@H](c2c[nH]c3ccc(NC(=N)c4cccs4)cc32)CC1 | IC50 (Cytochrome P450 1A2): > 100 µM; IC50 (Cytochrome P450 2C9): 21.5 µM; IC50 (Cytochrome P450 2C19): 23.4 µM; IC50 (Cytochrome P450 2D6): 0.927 µM
17 | 28 | – | – | CCNC1CC=C(c2c[nH]c3ccc(NC(=N)c4cccs4)cc23)CC1 (racemic) | –
18 | 51 | 26.5 | 0.16 | CN(C)[C@H]1CC[C@@H](c2c[nH]c3ccc(NC(=N)c4cccs4)cc32)CC1 | IC50 (Nitric oxide synthase 1): 0.35 µM; IC50 (Nitric oxide synthase 3): 17.5 µM
